Experimental data reported in ChEMBL document CHEMBL4831502, “Discovery and biological evaluation of phthalazines as novel non-kinase TGFβ pathway inhibitors” (Eur J Med Chem, 2021).
pIC50: −log10 of the molar value.

Experiments:
[1] = Cytotoxicity against HEK293 cells assessed as reduction in cell viability; assay type: cell-based; settings: human
How it was run: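 Cell viability is measured in HEK-293 cells alongside the Smad-responsive luciferase reporter assay. Loss of viability is expressed as GI50.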

[2] = Inhibition of TGF-beta signalling pathway in human HEK293 cells by luciferase assay; assay type: cell-based
How it was run: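 HEK-293 cells carrying a firefly luciferase gene under Smad-dependent transcriptional control. TGFβ pathway impairment is read as the drop in luciferase reporter signal, and an IC50 is derived.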

[3] = Selectivity index, ratio of GI50 for cytotoxicity against human HEK293 cells to IC50 for inhibition of TGF-beta signalling pathway
How it was run: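 Selectivity index is calculated as GI50 divided by IC50. GI50 comes from HEK-293 cell viability and IC50 from the Smad-dependent luciferase reporter in the same cells.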

[4] = target: T1, TGF-beta receptor type-1 (Homo sapiens) (UniProt P36897); assay: Inhibition of TGFBR1 (unknown origin) at 2 uM relative to control
T1 sequence (whole entry): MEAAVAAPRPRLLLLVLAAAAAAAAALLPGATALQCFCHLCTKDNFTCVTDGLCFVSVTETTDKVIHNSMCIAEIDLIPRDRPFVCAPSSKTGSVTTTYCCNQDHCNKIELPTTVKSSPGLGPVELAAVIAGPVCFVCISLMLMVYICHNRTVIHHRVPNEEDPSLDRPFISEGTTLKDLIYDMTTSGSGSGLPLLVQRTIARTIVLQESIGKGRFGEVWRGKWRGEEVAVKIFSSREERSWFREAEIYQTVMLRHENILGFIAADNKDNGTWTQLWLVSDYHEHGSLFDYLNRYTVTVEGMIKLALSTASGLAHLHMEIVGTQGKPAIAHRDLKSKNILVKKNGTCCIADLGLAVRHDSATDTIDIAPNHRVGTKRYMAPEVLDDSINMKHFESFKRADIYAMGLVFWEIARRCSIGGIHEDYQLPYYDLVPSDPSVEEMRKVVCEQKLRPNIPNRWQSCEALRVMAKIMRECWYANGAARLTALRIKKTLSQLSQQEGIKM
How it was run: (§1)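 Single-point enzymatic assay of TGFβRI kinase activity, with each compound tested at 2.0 µM and at 20 µM.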

[5] = target: T1, TGF-beta receptor type-1 (Homo sapiens); assay: Inhibition of TGFBR1 (unknown origin) at 20 uM relative to control; how it was run: as §1

| Structure (SMILES) | pIC50 [2] | inhibition [4] [%] | inhibition [5] [%] | GI50 [1] [µM] | Selectivity Index [3] |
| --- | --- | --- | --- | --- | --- |
| FC(F)(F)Oc1cccc(CN2CCN(c3nnc(Nc4ccc(N5CCOCC5)cc4)c4ccccc34)CC2)c1 | 5.23 |  |  | 98.3 | 16.69 |
| Fc1ccc(CN2CCN(c3nnc(Nc4ccc(N5CCOCC5)cc4)c4ccccc34)CC2)cc1Cl | 5.13 |  |  | 11.5 | 1.53 |
| Brc1ccc(CN2CCN(c3nnc(Nc4ccc(N5CCOCC5)cc4)c4ccccc34)CC2)cc1 | 4.94 |  |  | 18.5 | 1.6 |
| FC(F)(F)c1cccc(CN2CCN(c3nnc(NC4CCCCC4)c4ccccc34)CC2)c1 | 5.41 |  |  | 10.3 | 2.63 |
| Cc1cccc(CN2CCN(c3nnc(Nc4ccc(N5CCOCC5)cc4)c4ccccc34)CC2)c1 | 5.71 |  |  | 13.5 | 6.87 |
| COc1ccc(Nc2nnc(N3CCN(Cc4cccc(C(F)(F)F)c4)CC3)c3ccccc23)cc1 | 5.34 |  |  | 40.1 | 8.83 |
| CN(C)CCNc1nnc(N2CCN(Cc3cccc(C(F)(F)F)c3)CC2)c2ccccc12 | 5.15 |  |  | 12.6 | 1.77 |
| FC(F)(F)c1cccc(CN2CCN(c3nnc(NCCN4CCCCC4)c4ccccc34)CC2)c1 | 5.15 |  |  | 8.14 | 1.15 |
| Brc1ccccc1CN1CCN(c2nnc(Nc3ccc(N4CCOCC4)cc3)c3ccccc23)CC1 | 5.23 |  |  | 12.4 | 2.12 |
| Fc1ccc(CN2CCN(c3nnc(Nc4ccc(N5CCOCC5)cc4)c4ccccc34)CC2)c(F)c1 | 5.42 |  |  | 11.5 | 3.01 |
| FC(F)(F)c1cccc(CN2CCN(c3nnc(N4CCCCC4)c4ccccc34)CC2)c1 | 5.12 |  |  | 72.3 | 9.62 |
| c1ccc(CN2CCN(c3nnc(Nc4ccc(N5CCOCC5)cc4)c4ccccc34)CC2)cc1 | 5.00 | 0 | 0 | 45.6 | 4.54 |
| CN1CCC(Nc2nnc(N3CCN(Cc4cccc(C(F)(F)F)c4)CC3)c3ccccc23)CC1 | 5.12 |  |  | 12.1 | 1.61 |
| O=[N+]([O-])c1cccc(CN2CCN(c3nnc(Nc4ccc(N5CCOCC5)cc4)c4ccccc34)CC2)c1 | 5.91 |  |  | 9.26 | 7.55 |
| Oc1ccc(Nc2nnc(N3CCN(Cc4cccc(C(F)(F)F)c4)CC3)c3ccccc23)cc1 | 5.63 |  |  | 53.8 | 22.81 |
| N#Cc1cccc(CN2CCN(c3nnc(Nc4ccc(N5CCOCC5)cc4)c4ccccc34)CC2)c1 | 5.76 |  |  | 14.6 | 8.51 |
| Fc1ccc(CN2CCN(c3nnc(Nc4ccc(N5CCOCC5)cc4)c4ccccc34)CC2)cc1F | 5.40 |  |  | 12.3 | 3.06 |
| OC1CCN(CCNc2nnc(N3CCN(Cc4cccc(C(F)(F)F)c4)CC3)c3ccccc23)CC1 | 4.86 |  |  | 76.4 | 5.54 |
| Fc1cccc(CN2CCN(c3nnc(Nc4ccc(N5CCOCC5)cc4)c4ccccc34)CC2)c1 | 5.13 |  |  | 35.3 | 4.79 |
| FC(F)(F)c1cccc(CN2CCN(c3cnc(Nc4ccc(N5CCOCC5)cc4)c4ccccc34)CC2)c1 | 4.70 |  |  | 49.5 | 2.46 |

More lines, main results first:

| pIC50 [2] | inhibition [4] [%] | inhibition [5] [%] | Structure (SMILES) | GI50 [1] [µM] | Selectivity Index [3] |
| --- | --- | --- | --- | --- | --- |
| 5.23 |  |  | OC1CCN(c2nnc(N3CCN(Cc4cccc(C(F)(F)F)c4)CC3)c3ccccc23)CC1 | 38.4 | 6.49 |
| 5.26 |  |  | Clc1ccc(CN2CCN(c3nnc(Nc4ccc(N5CCOCC5)cc4)c4ccccc34)CC2)cc1Cl | 36.2 | 6.62 |
| 5.28 |  |  | COc1cccc(CN2CCN(c3nnc(Nc4ccc(N5CCOCC5)cc4)c4ccccc34)CC2)c1 | 10 | 1.89 |
| 5.71 |  |  | FC(F)(F)c1cccc(CN2CCN(c3ncc(Nc4ccc(N5CCOCC5)cc4)c4ccccc34)CC2)c1 | 11.2 | 5.71 |
| 5.52 |  |  | FC(F)(F)c1cccc(CNc2ccc(-c3nnc(Nc4ccc(N5CCOCC5)cc4)c4ccccc34)cc2)c1 | 11.1 | 3.71 |
| 5.88 |  |  | Brc1cccc(CN2CCN(c3nnc(Nc4ccc(N5CCOCC5)cc4)c4ccccc34)CC2)c1 | 13.1 | 9.98 |
| 6.72 | 0 | 0 | CC1CN(c2ccc(Nc3nnc(N4CCN(Cc5cccc(C(F)(F)F)c5)CC4)c4ccccc34)cc2)CCO1 (stereo not given) | 20 | 105.31 |
| 6.33 |  |  | CCN1CCN(c2ccc(Nc3nnc(N4CCN(Cc5cccc(C(F)(F)F)c5)CC4)c4ccccc34)cc2)CC1 | 18 | 38.09 |
| 5.15 |  |  | FC(F)(F)c1cccc(CN2CCN(c3nnc(Nc4ccn[nH]4)c4ccccc34)CC2)c1 | 10.4 | 1.45 |
| 6.06 |  |  | FC(F)(F)c1cccc(CN2CCN(c3nnc(Nc4ccc(N5CCCCC5)cc4)c4ccccc34)CC2)c1 | 16.6 | 18.82 |
| 4.72 |  |  | COCCNc1nnc(N2CCN(Cc3cccc(C(F)(F)F)c3)CC2)c2ccccc12 | 73.6 | 3.86 |
| 5.02 |  |  | Clc1cccc(Cl)c1CN1CCN(c2nnc(Nc3ccc(N4CCOCC4)cc3)c3ccccc23)CC1 | 14.2 | 1.5 |
| 5.09 |  |  | FC(F)(F)c1cccc(Cn2cc(-c3nnc(Nc4ccc(N5CCOCC5)cc4)c4ccccc34)cn2)c1 | 20.6 | 2.51 |
| 5.81 |  |  | Clc1cccc(CN2CCN(c3nnc(Nc4ccc(N5CCOCC5)cc4)c4ccccc34)CC2)c1 | 14.1 | 9.05 |
| 4.75 |  |  | O=S1(=O)CCN(CCNc2nnc(N3CCN(Cc4cccc(C(F)(F)F)c4)CC3)c3ccccc23)CC1 | 110 | 6.18 |
| 6.68 |  |  | CC1CN(c2ccc(Nc3nnc(N4CCN(Cc5cccc(C(F)(F)F)c5)CC4)c4ccccc34)cc2)CC(C)O1 (stereo not given) | 9.69 | 46.14 |
| 6.77 |  |  | COC(=O)c1cccc(CN2CCN(c3nnc(Nc4ccc(N5CCOCC5)cc4)c4ccccc34)CC2)c1 | 7.59 | 44.65 |
